pEC50, pIC50: −log10 of the molar value.
Key:
[1] = target: Human immunodeficiency virus type 1 reverse transcriptase (Human immunodeficiency virus 1, UniProt Q72547); assay: Inhibitory concentration required against Reverse transcriptase (RT)
Outline: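 Wild-type HIV-1 RT (1.0 μg) extends -47 primer annealed to single-stranded M13mp18 DNA. Run 30 min at 37 °C, then TCA-precipitated, filtered, scintillation counted; duplicate.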

MT2 = assay: Effective concentration required to protect MT-2 cells against cytopathogenicity of HIV-1 LAI; format: functional, cell-based; details: Homo sapiens
Outline: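 MT-2 cells (2×10^3) challenged with 100 TCID50 HIV-1 LAI and cultured with compound. MTT read-out on day 7 gives EC50 for 50% protection; run in duplicate.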

MT4 = assay: Effective concentration required to protect MT-4 cells against cytopathogenicity of HIV-1 LAI; format: functional, cell-based; details: Homo sapiens
Outline: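 MT-4 cells (3×10^4) exposed to 100 TCID50 HIV-1 LAI and cultured with compound. Viability read by MTT assay on day 5. EC50 taken as 50% protection against cytopathogenicity; duplicate assays.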

CCRF-CEM [2] = assay: Cytostatic concentration required to inhibit Human T-Lymphocyte (CEM) cells proliferation caused by HIV-1 (IIIB); format: functional
Outline: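 CEM cell proliferation measured; value is concentration inhibiting proliferation by 50%.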

CCRF-CEM [3] = assay: Effective concentration required to protect Human T-Lymphocyte (CEM) cells against cytopathogenicity of HIV-1 (IIIB); format: functional, cell-based
Outline: (§1)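 CEM cells at 4.5×10^5 cells/mL infected with 100 CCID50/mL of HIV-1 or HIV-2, then mixed 1:1 with compound dilutions (final 200, 40, 8, 0.32, 0.062 μg/mL) and held at 37 °C. Syncytia counted microscopically after 4–5 days. EC50 is the concentration preventing syncytium formation by 50%.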

CCRF-CEM [4] = assay: Effective concentration required to protect Human T-Lymphocyte (CEM) cells against cytopathogenicity of HIV-2 (ROD); format: functional, cell-based; outline: as §1
CCRF-CEM [5] = assay: Effective concentration required to protect activity Human CEM/TK- cells against cytopathogenicity of HIV virus; format: functional, cell-based
[6] = Effective concentration required to inhibit P24 antigen production in PHA-PBM cells exposed to HIV-1 LAI; format: functional, cell-based; details: Homo sapiens, PBMC
Outline: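 PHA-stimulated PBM cells at 1×10^6/mL exposed to 50 TCID50 HIV-1 LAI with 10-fold serial drug dilutions, triplicate. p24 antigen measured by radioimmunoassay after 7 days of culture. EC50 set against p24 in drug-free controls.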

Compound | pIC50 [1] | pEC50 (MT2) | pEC50 (CCRF-CEM [3]) | pEC50 (CCRF-CEM [4]) | pEC50 (CCRF-CEM [5]) | pEC50 [6] | pEC50 (MT4) | CC50 (CCRF-CEM [2]) [nM]
Cc1cn([C@H]2C[C@H](N=[N+]=[N-])[C@@H](CO)O2)c(=O)[nH]c1=O [ZIDOVUDINE] |  | 7.52 |  |  |  |  | 7.70 | 
Cc1cn([C@H]2C=C[C@]3(CO)C[C@H]23)c(=O)[nH]c1=O |  | 5.21 | 6.02 | 5.84 | < 3.60 | 7.22 | 5.16 | > 250000

Continued, in another order:

pIC50 [1] | pEC50 (MT2) | pEC50 (CCRF-CEM [3]) | pEC50 (CCRF-CEM [4]) | pEC50 (CCRF-CEM [5]) | pEC50 [6] | Compound | pEC50 (MT4) | CC50 (CCRF-CEM [2]) [nM]
7.10 |  |  |  |  |  | Cc1cn([C@H]2C=C[C@@H](COP(=O)(O)OP(=O)(O)OP(=O)(O)O)O2)c(=O)[nH]c1=O |  | 
6.19 |  |  |  |  |  | Cc1cn([C@H]2C=C[C@]3(COP(=O)(O)OP(=O)(O)OP(=O)(O)O)C[C@H]23)c(=O)[nH]c1=O |  | 
 | 5.74 | 6.68 | 6.40 | 4.57 | 7.40 | Cc1cn([C@H]2C=C[C@@H](CO)O2)c(=O)[nH]c1=O [STAVUDINE] | 6.15 | 93000
